# Activity calls are given as the source filed them. No cut-off for these calls is given here.
# How the values were obtained:
# [1] = tested on: Hepatitis C virus; assay: Enhancement of HCV RNA replication in OR6 cells after 72 hrs by luciferase reporter assay; type: functional, organism-based; settings: Hepacivirus hominis
# Summary of the method: (§1)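 OR6 cells (HuH-7 carrying genome-length HCV-O genotype 1b RNA with a Renilla luciferase-NeoR fusion) are seeded in triplicate, 1.0–1.5 × 10^4 per well, and grown 24 h. Nutrients are then added for 72 h, or 24 h in the time course. Renilla luciferase is read from cell lysates and expressed as % of untreated cells. Liposoluble nutrients are carried in DMSO or ethanol at 0.1% final. EC50 is obtained by sigmoid regression.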
# [2] = tested on: Hepatitis C virus; assay: Antiviral activity against HCV assessed as inhibition of HCV RNA replication in OR6 cells after 72 hrs by luciferase reporter assay; type: functional, organism-based, Hepacivirus hominis; settings: OR6, 72 h; summary of the method: as §1
# [3] = tested on: Hepatitis C virus; assay: Antiviral activity against HCV assessed as suppression of HCV RNA replication in ORN/C-5B/KE/poly cells after 72 hrs by luciferase reporter assay; type: functional; settings: Hepacivirus hominis
# Summary of the method: (§2)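 Polyclonal HuH-7 lines carrying either genome-length (ORN/C-5B/KE/poly) or subgenomic (ORN/3-5B/KE/poly) HCV-O genotype 1b RNA with a Renilla luciferase reporter are kept in DMEM with 10% FBS and G418 300 μg/ml. They are treated as in the OR6 assay for 72 h. Renilla luciferase is then measured and expressed as % of untreated cells.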
# [4] = Cytotoxicity against human OR6 cells after 72 hrs; type: cell-based; settings: or6, 72 h
# Summary of the method: (§3)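 For viability, OR6 cells are plated in triplicate and grown 24 h: 4.5–5 × 10^4 cells (72 h assay) or 1–1.5 × 10^4 cells (120 h assay). Nutrients are then applied for 72 or 120 h. Viable cells are counted by trypan blue exclusion and expressed as % of the untreated cell number.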
# [5] = Cytotoxicity against human OR6 cells after 120 hrs; type: cell-based; settings: or6, 120 h; summary of the method: as §3
# [6] = tested on: Hepatitis C virus; assay: Antiviral activity against HCV assessed as suppression of HCV RNA replication in ORN/3-5B/KE/poly cells after 72 hrs by luciferase reporter assay; type: functional, organism-based; settings: Hepacivirus hominis; summary of the method: as §2
# [7] = tested on: Hepatitis C virus; assay: Antiviral activity against HCV assessed as inhibition of HCV RNA replication in OR6 cells after 24 hrs by luciferase reporter assay; type: functional, organism-based; settings: Hepacivirus hominis; summary of the method: as §1
# [8] = Cytotoxicity against human OR6 cells after 120 hrs by cell viability assay; type: cell-based; settings: or6, 120 h; summary of the method: as §3
# [9] = tested on: Hepatitis C virus; assay: Antiviral activity against HCV assessed as inhibition of HCV RNA replication in OR6 cells at 50 uM after 120 hrs by luciferase reporter assay; type: functional, Hepacivirus hominis; settings: OR6, 120 h
# Summary of the method: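 The time course uses OR6 cells (HuH-7, genome-length HCV genotype 1b RL reporter), 0.5 × 10^4 cells per well in triplicate, grown 24 h before exposure. Treatment runs 120 h at the stated 50 μM. Renilla luciferase activity in lysates is given as % of untreated control.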
# [10] = tested on: Hepatitis C virus; assay: Enhancement of HCV RNA replication in ORN/3-5B/KE/poly cells after 72 hrs by luciferase reporter assay; type: functional, organism-based; settings: Hepacivirus hominis; summary of the method: as §2
# [11] = tested on: Hepatitis C virus; assay: Enhancement of HCV RNA replication in ORN/C-5B/KE/poly cells after 72 hrs by luciferase reporter assay; type: functional, organism-based; settings: Hepacivirus hominis; summary of the method: as §2
Compound,EC50 [2],Activity [1],Activity [3],Activity [4],Activity [5],Activity [6],Activity [8],further results
CC1=C(/C=C/C(C)=C/C=C/C(C)=C/CO)C(C)(C)CCC1,–,Active,–,–,–,–,–,–
O=C1O[C@H]([C@@H](O)CO)C(O)=C1O,–,Active,–,–,–,–,–,–
O=[Se](=O)(O)O,–,Active,–,–,–,–,–,–
CCCCC/C=C\C/C=C\C/C=C\C/C=C\CCCC(=O)O [ARACHIDONIC ACID],22.1 µM,–,–,–,–,–,–,–
VITAMIN E,–,Active,Active,–,–,–,–,Activity [10]: inactive; Activity [11]: Active

# Further lines, with some results ahead:
EC50 [2],Compound,Activity [1],Activity [3],Activity [4],Activity [5],Activity [6],Activity [8],further results
6.3 µM,CC1=C(/C=C/C(C)=C/C=C/C(C)=C/C=C/C=C(C)/C=C/C=C(C)/C=C/C2=C(C)CCCC2(C)C)C(C)(C)CCC1 [BETA CAROTENE],–,Active,Non-toxic,Non-toxic,Active,Non-toxic,Activity [7]: Active
37 µM,CC/C=C\C/C=C\C/C=C\C/C=C\C/C=C\C/C=C\CCC(=O)O [DOCONEXENT],–,–,–,–,–,–,–
3.8 µM,C=C1CC[C@H](O)C/C1=C/C=C1\CCC[C@]2(C)[C@@H]([C@H](C)/C=C/[C@H](C)C(C)C)CC[C@@H]12 [ERGOCALCIFEROL],–,Active,Non-toxic,Non-toxic,Active,Non-toxic,Activity [7]: Active
36.2 µM,CC/C=C\C/C=C\C/C=C\C/C=C\C/C=C\CCCC(=O)O [ICOSAPENT],–,–,–,–,–,–,–
20.2 µM,CCCCC/C=C\C/C=C\CCCCCCCC(=O)O [LINOLEIC ACID],–,Active,Non-toxic,Non-toxic,Active,Non-toxic,inhibition at 50 µM [9]: 90%

# Reference: ChEMBL document CHEMBL1144469, “Comprehensive analysis of the effects of ordinary nutrients on hepatitis C virus RNA replication in cell culture” (Antimicrob Agents Chemother, 2007)
